≈ marks a conversion by molar mass, not a printed value.

In the assay the test system is Mycobacterium tuberculosis. Put plainly: Antimycobacterial activity against Mycobacterium tuberculosis H37Rv ATCC 27294 after 7 days by REMA assay. Conditions: H37Rv ATCC 27294, 168 h. In kind it is functional. The method, boiled down: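 MIC by resazurin microtiter assay. Bacteria suspended in sterile water with glass beads, vortexed, turbidity set to McFarland tube 1 (3.2 × 10^6 CFU/mL), then diluted 1:20 in Middlebrook 7H9. Compounds in DMSO, two-fold serial dilutions (100.0-3.2 µg/mL) in 7H9 with 10% OADC. Incubated 37 °C for 7 days, resazurin added, further 2 days at 37 °C. MIC read from colour change.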
The MIC is the least concentration at which growth counts as inhibited. A high value points to a less susceptible organism. For `NNC(=O)c1ccncc1` [ISONIAZID], the MIC turned out to be 0.06 µg/mL (≈ 0.438 µM).
Under `CCCCCCCCCCCCCCCC(=O)NNC(=O)c1ccncc1` stands 0.015 µg/mL (≈ 0.0399 µM).
Under `CCCCCCCC/C=C\CCCCCCCC(=O)NN` [OLEOHYDRAZIDE] stands 50 µg/mL (≈ 169 µM); under `CO[C@H]1/C=C/O[C@@]2(C)Oc3c(C)c(O)c4c(O)c(c(/C=N/N5CCN(C)CC5)c(O)c4c3C2=O)NC(=O)/C(C)=C\C=C\[C@H](C)[C@H](O)[C@@H](C)[C@@H](O)[C@@H](C)[C@H](OC(C)=O)[C@@H]1C` [RIFAMPIN], 0.03 µg/mL (≈ 0.0365 µM); under `CCCCCCCC/C=C/CCCCCCCC(=O)NNC(=O)c1ccncc1`, 0.03 µg/mL (≈ 0.0747 µM).
For `CCCCCCCC/C=C\CCCCCCCC(=O)O` [OLEIC ACID], the MIC was 100 µg/mL (≈ 354 µM).
With `CC/C=C\C/C=C\C/C=C\CCCCCCCC(=O)NNC(=O)c1ccncc1` the figure was 0.06 µg/mL (≈ 0.151 µM); with `CCCCCCCCCCCCCCCCCC(=O)NNC(=O)c1ccncc1`, 0.03 µg/mL (≈ 0.0743 µM).
As for `CCCCC/C=C\C/C=C\CCCCCCCC(=O)NNC(=O)c1ccncc1`, inhibition of growth (MIC) required 0.125 µg/mL (≈ 0.313 µM).
With `CCCCCC[C@@H](O)C/C=C\CCCCCCCC(=O)NNC(=O)c1ccncc1` the figure was 0.03 µg/mL (≈ 0.0718 µM).
Under `CCCCCCCC/C=C\CCCCCCCC(=O)NNC(=O)c1ccncc1` stands 0.015 µg/mL (≈ 0.0374 µM).
